One series addresses Carbonic anhydrase 1 (Homo sapiens, UniProt P00915). Briefly: Inhibition of human recombinant carbonic anhydrase 1 expressed in Escherichia coli by stopped flow CO2 hydration assay.
The next series addresses Carbonic anhydrase 2 (Homo sapiens, UniProt P00918). Briefly: Inhibition of human recombinant carbonic anhydrase 2 expressed in Escherichia coli by stopped flow CO2 hydration assay.
The target in the next series is Carbonic anhydrase 9 (Homo sapiens, UniProt Q16790). Briefly: Inhibition of human recombinant carbonic anhydrase 9 expressed in Escherichia coli by stopped flow CO2 hydration assay. A digest of the protocol: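 Recombinant human CA IX produced in E. coli, used at 8.0 nM; CO2 hydration activity followed by stopped-flow. IC50 is taken from seven-concentration dose–response curves fitted by nonlinear least squares, mean of at least three determinations. Ki is derived by Cheng–Prusoff, Ki = IC50/(1 + [S]/Km), where [S] is the CO2 concentration used.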

Another series concerns the target Carbonic anhydrase 4 (Homo sapiens, UniProt P22748).
For series [1], the target named is Carbonic anhydrase 5A, mitochondrial (Homo sapiens, UniProt P35218).
Series [2] addresses Carbonic anhydrase 5B, mitochondrial (Homo sapiens, UniProt Q9Y2D0).
In a further series the target is Carbonic anhydrase 7 (Homo sapiens, UniProt P43166).
Carbonic anhydrase 7, sequence (P43166 whole entry): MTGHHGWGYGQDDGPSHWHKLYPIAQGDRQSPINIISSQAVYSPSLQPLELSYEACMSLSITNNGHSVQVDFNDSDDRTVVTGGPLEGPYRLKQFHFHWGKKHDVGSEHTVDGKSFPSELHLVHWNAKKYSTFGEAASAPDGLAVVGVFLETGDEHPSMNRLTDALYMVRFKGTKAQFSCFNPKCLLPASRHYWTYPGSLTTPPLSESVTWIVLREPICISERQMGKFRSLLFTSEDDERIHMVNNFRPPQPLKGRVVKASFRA

Carbonic anhydrase 1, sequence (P00915 whole entry): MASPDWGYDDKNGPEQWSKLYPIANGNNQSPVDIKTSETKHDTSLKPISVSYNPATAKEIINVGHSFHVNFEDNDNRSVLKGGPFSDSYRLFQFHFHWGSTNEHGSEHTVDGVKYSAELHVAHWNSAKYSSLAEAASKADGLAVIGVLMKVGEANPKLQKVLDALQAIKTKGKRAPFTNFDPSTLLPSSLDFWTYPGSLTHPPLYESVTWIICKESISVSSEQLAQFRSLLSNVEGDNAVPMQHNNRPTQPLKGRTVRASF
Carbonic anhydrase 4, sequence (P22748 whole entry): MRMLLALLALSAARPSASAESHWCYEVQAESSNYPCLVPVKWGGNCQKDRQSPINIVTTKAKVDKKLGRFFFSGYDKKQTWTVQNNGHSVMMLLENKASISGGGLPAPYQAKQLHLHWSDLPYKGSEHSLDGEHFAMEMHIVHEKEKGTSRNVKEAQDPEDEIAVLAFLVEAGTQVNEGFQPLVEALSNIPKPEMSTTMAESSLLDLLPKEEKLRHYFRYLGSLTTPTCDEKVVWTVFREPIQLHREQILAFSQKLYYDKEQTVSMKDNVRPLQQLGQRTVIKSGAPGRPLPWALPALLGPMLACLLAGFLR
Carbonic anhydrase 5B, mitochondrial, sequence (Q9Y2D0 whole entry): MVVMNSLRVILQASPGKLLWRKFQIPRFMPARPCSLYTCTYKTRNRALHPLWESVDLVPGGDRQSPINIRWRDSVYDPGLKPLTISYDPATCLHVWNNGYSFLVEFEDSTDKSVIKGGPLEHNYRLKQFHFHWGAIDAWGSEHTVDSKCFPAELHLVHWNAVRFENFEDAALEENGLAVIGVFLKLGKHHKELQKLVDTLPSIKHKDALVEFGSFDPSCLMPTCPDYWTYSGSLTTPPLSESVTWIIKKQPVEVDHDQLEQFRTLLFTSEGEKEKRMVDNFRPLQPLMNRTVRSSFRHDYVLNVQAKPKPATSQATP
Carbonic anhydrase 5A, mitochondrial, sequence (P35218 whole entry): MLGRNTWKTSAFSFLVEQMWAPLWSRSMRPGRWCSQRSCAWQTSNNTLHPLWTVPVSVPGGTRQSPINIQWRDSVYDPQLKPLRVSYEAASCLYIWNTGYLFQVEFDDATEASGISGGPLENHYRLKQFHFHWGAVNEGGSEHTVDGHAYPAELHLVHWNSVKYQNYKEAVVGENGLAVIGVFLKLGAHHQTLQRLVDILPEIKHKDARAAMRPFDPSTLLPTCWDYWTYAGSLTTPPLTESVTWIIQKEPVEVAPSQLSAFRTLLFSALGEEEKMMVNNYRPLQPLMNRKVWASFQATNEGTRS

Turning to `Nc1ccc2c(c1)S(=O)(=O)NC2=O`, the Ki was over 50 µM at Carbonic anhydrase 1, over 50 µM at Carbonic anhydrase 2 and 0.61 µM on Carbonic anhydrase 9.
On to `O=C1NS(=O)(=O)c2cc([N+](=O)[O-])ccc21`, for which the inhibitory constant (Ki) at Carbonic anhydrase 1 and on Carbonic anhydrase 2 was over 50 µM in each case.
As to `[N-]=[N+]=Nc1ccc2c(c1)S(=O)(=O)NC2=O`, on Carbonic anhydrase 9, the Ki came to 0.466 µM.
Regarding `O=C1NS(=O)(=O)c2cc(-n3cc(-c4ccccc4)nn3)ccc21`, the figures for the inhibition constant Ki at Carbonic anhydrase 1 and at Carbonic anhydrase 9 were over 50 µM and 0.484 µM, respectively.
As to `Cc1cccc(-c2cn(-c3ccc4c(c3)S(=O)(=O)NC4=O)nn2)c1`, the Ki was over 50 µM on Carbonic anhydrase 1 and 0.0897 µM at Carbonic anhydrase 9.
Turning to `O=C1NS(=O)(=O)c2cc(-n3cc(-c4ccccc4C(F)(F)F)nn3)ccc21`, the Ki was over 50 µM on Carbonic anhydrase 2 and 0.443 µM on Carbonic anhydrase 9.
Taken in the same sequence, the figures for `COc1ccc(-c2cn(-c3ccc4c(c3)S(=O)(=O)NC4=O)nn2)cc1` were over 50 µM and 0.341 µM.
Consider `Cc1cc(-c2cn(-c3ccc4c(c3)S(=O)(=O)NC4=O)nn2)ccc1F`, for which the Ki at Carbonic anhydrase 1 is over 50 µM; on Carbonic anhydrase 9 it was 0.0478 µM.
`COc1ccc(-c2cn(-c3ccc4c(c3)S(=O)(=O)NC4=O)nn2)c(C)c1`: the Ki at Carbonic anhydrase 2 was over 50 µM; on Carbonic anhydrase 9, 0.0957 µM.
As to `O=C1NS(=O)(=O)c2cc(-n3cc(CO[C@@H]4O[C@H](CO)[C@@H](O)[C@H](O)[C@H]4O)nn3)ccc21`, the Ki at Carbonic anhydrase 1 was over 50 µM; at Carbonic anhydrase 2, over 50 µM; at Carbonic anhydrase 9, 0.0495 µM.
For the compound `O=C1NS(=O)(=O)c2ccccc21` [SACCHARIN], the inhibitory constant (Ki) came out at 7.92 µM at Carbonic anhydrase 4, 10.1 µM in series [1], 7.21 µM in series [2] and 0.01 µM at Carbonic anhydrase 7. Also, the pKa in the series “physchem” was 1.3.
